Measurements as given in PMC5626417 (International Journal of Nanomedicine, 2017).
Ends that are not written are not given here.

Experiments:
HeLa cells [1] = conditions: after 20 hours of incubation with 1 μM (0.854 μg/mL) PTX; cited from earlier work
[2] = In vivo plasma concentration and bio-distribution of PTX; parameters: species or system BALB/c mice; conditions: mice, HPLC
Procedure, shortened: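 Female BALB/c mice (4–6 weeks, 18–22 g) carried subcutaneous HeLa xenografts (5×10^6 cells) grown to ~50 mm3. Filtered formulations (100 μL) were dosed daily via tail vein for 2 weeks. Blood and organs (lung, liver, kidney, heart, spleen) were saline-washed, weighed and stored at −20°C. Plasma and homogenates were methanol-precipitated and spun at 12,000 rpm for 10 min; PTX was quantified by C18 HPLC at 227 nm.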

[3] = tested on: L292 cells, HCT cells, A594 cells, Hep-G2 cells, and HSC cells; experiment: Cytotoxicity of Rq and Rq/PTX on other cell types; format: cell-based; conditions: 24 hours incubation with 1,000 μM Rq; Figure S2
HeLa cells [4] = experiment: Cytotoxicity of CPP; format: cell-based, Human; conditions: MTT, 3 and 24 hours incubation, up to 1,000 μM
Procedure, shortened: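 HeLa cells seeded at 5×10^3/well and grown 24 h. Exposed to peptide at 50–1,000 μM for 3 h, washed twice with PBS, then given fresh medium for 24 h. A parallel arm used 100 and 1,000 μM for 24 h. Viability by MTT (3 h, DMSO solubilisation, OD492), expressed as percent of untreated cells.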

HeLa cells [5] = experiment: Cellular uptake and distribution by fluorescence / confocal microscopy; format: cell-based, Human; conditions: 10 and 100 μM, 30 minutes, 37°C, serum-free medium
Procedure, shortened: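 HeLa cells (4×10^4) on coverslips, 24 h, then FITC-labelled peptide or FITC alone at 10 or 100 μM in serum-free medium, 37°C for 30 min. Washed twice in PBS with heparin to strip surface-bound peptide, fixed in 4% PFA. For widefield imaging, nuclei were DAPI-stained; for intracellular distribution, cells were imaged by confocal microscopy immediately after fixation.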

In the case of CC(=O)O[C@H]1C(=O)[C@@]2(C)[C@H]([C@H](OC(=O)c3ccccc3)[C@]3(O)C[C@H](OC(=O)[C@H](O)[C@@H](NC(=O)c4ccccc4)c4ccccc4)C(C)=C1C3(C)C)[C@]1(OC(C)=O)CO[C@@H]1C[C@@H]2O [PTX, paclitaxel], the “intracellular PTX concentration” value (HeLa cells [1]) is given as 0.206 mg/mL, the “PTX level in tissues (organs)” value ([2]; after 2 weeks of daily tail vein treatment, tissue homogenate) is given as “accumulated in liver, kidney, and heart” and the “drop in the PTX concentration in plasma” value ([2]; tail vein injection, 30 minutes versus 24 hours after injection) is given as “sharply decreased”.
In the case of RRRRQWWQW [Rq], the “cell viability of other cell types after incubation with Rq” value [3] is reported as “no significant decrease in the cell viability” and the “cell viability after incubation with Rq” value (HeLa cells [4]) is reported as “Nearly all the cells were viable”.
For fluorescein isothiocyanate [FITC], the “green fluorescence in cells (fluorescence microscopy)” value (HeLa cells [5]) was “no fluorescence was observed”.
